{"data": "Measured values pooled from the literature", "target": "Carbonic anhydrase 1 (CA1, Homo sapiens, UniProt P00915)", "read-out": "enzyme activity", "mode": "inhibitor", "note": "Protocols differ between the studies behind these lines."}
{"SMILES": "CC(C)c1cc2c(c(O)c1O)[C@@]1(C(=O)O)CCCC(C)(C)[C@@H]1CC2", "measurement": "Ki", "result": "0.00598 µM"}
{"SMILES": "NC(=S)N/N=C1/c2ccccc2[C@@H]2[C@H]1[C@@H](c1ccc(C(F)(F)F)cc1)[C@H](C(=O)c1ccc(C(F)(F)F)cc1)[C@H]2c1ccc(C(F)(F)F)cc1 (racemic)", "technique": "absorbance", "measurement": "IC50", "result": "0.57 µM"}
{"SMILES": "CC(C)c1cc2c(c(O)c1O)[C@@]13CCCC(C)(C)[C@@H]1[C@H](OC3=O)[C@H]2O", "measurement": "IC50", "result": "0.00021 µM"}
{"SMILES": "NC(=S)N/N=C1/c2ccccc2[C@@H]2[C@H]1[C@@H](c1cccs1)[C@H](C(=O)c1cccs1)[C@H]2c1cccs1 (racemic)", "technique": "absorbance", "measurement": "IC50", "result": "0.774 µM"}
{"SMILES": "CC(C)c1cc2c(c(O)c1O)[C@@]13CCCC(C)(C)[C@@H]1[C@@H](O)[C@@H]2OC3=O", "measurement": "Ki", "result": "0.00128 µM"}
{"SMILES": "O=C(Nc1ccc2c(c1)C=CCP(=O)(O)O2)c1ccc(F)cc1", "technique": "stopped-flow", "measurement": "Ki", "result": "> 10 µM"}
{"SMILES": "N#C[Se]CCCCOc1ccc2c(-c3ccccc3)cc(=O)oc2c1", "technique": "stopped-flow", "measurement": "Ki", "result": "> 100 µM"}
{"SMILES": "Cc1ccc([C@H]2[C@H](C(=O)c3cccs3)[C@@H](c3cccs3)[C@@H]3c4ccccc4/C(=N/NC(N)=S)[C@@H]32)cc1 (racemic)", "technique": "absorbance", "measurement": "IC50", "result": "1.67 µM"}
{"SMILES": "O=C(Nc1ccc2c(c1)C=CCP(=O)(O)O2)c1ccc([N+](=O)[O-])cc1", "technique": "stopped-flow", "measurement": "Ki", "result": "> 10 µM"}
{"SMILES": "NC(=S)N/N=C1/c2ccccc2[C@@H]2[C@H]1[C@@H](c1ccc(F)cc1)[C@H](C(=O)c1ccc(F)cc1)[C@H]2c1ccc(F)cc1 (racemic)", "technique": "absorbance", "measurement": "IC50", "result": "0.293 µM"}
{"SMILES": "O=C(Nc1ccc2c(c1)C=CCP(=O)(O)O2)c1ccccc1I", "technique": "stopped-flow", "measurement": "Ki", "result": "> 10 µM"}
{"SMILES": "NC(=S)N/N=C1/c2ccccc2[C@@H]2[C@H]1[C@@H](c1ccoc1)[C@H](C(=O)c1ccco1)[C@H]2c1ccoc1", "technique": "absorbance", "measurement": "IC50", "result": "0.434 µM"}
{"SMILES": "O=C(Nc1cccc(C(F)(F)F)c1)Nc1ccc2c(c1)C=CCP(=O)(O)O2", "technique": "stopped-flow", "measurement": "Ki", "result": "> 10 µM"}
{"SMILES": "CC(C)c1cc2c(c(O)c1O)[C@@]13CCCC(C)(C)[C@@H]1C[C@@H]2OC3=O", "measurement": "IC50", "result": "0.0024 µM"}
{"SMILES": "N#C[Se]Cc1cc(=O)oc2cc(O)ccc12", "technique": "stopped-flow", "measurement": "Ki", "result": "> 100 µM"}
